This passage reports Ki and inhibition results from ChEMBL document CHEMBL1828538, “Synthesis and pharmacological evaluation of indole-based sigma receptor ligands” (Eur J Med Chem, 2011).

By Ki is commonly meant the dissociation constant of the complex between target and ligand, obtained from inhibition or displacement. A lower Ki goes with higher affinity.

SMILES strings stand for the structures. Activity calls are given as the source filed them. The calls are words filed in the database; no cut-off is given here.

One test deals with D(2) dopamine receptor (Homo sapiens, UniProt P14416). Nature of the test: Displacement of [3H]YM-09151-2 from human D2 receptor expressed in CHO cells. Type of test: cell-based. An outline of the steps:
(§1)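 CHOp-D2 or CHOp-D3 cells were labelled with 0.2–0.5 nM [3H]YM-09151-2, and nonspecific binding was set with 1 μM chlorpromazine. Ki was from standard competition conditions, as mean ± SEM of replicate assays.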
A general note: Displacement assays read how much labelled ligand stays bound in the presence of the test substance.

In test [1] the target is Mu-type opioid receptor (Homo sapiens) (UniProt P35372). Nature of the test: Displacement of radioligand from opioid mu receptor assessed as 50% receptor inhibition at 10^-5 M. In short, it runs like this:
(§2)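 Part of a contracted (NovaScreen) panel of 64 radioligand/enzyme assays, with the test compound run at 10⁻⁵ M and 10⁻⁷ M. Each assay was scored by whether radioligand displacement exceeded 50% at each concentration.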

A short description of test [2]: Displacement of radioligand from muscarinic receptor assessed as 50% receptor inhibition at 10^-7 M. In short, it runs like this:
as §2

Test [3] has as its target T1, Muscarinic acetylcholine receptor M1 (Homo sapiens) (UniProt P11229).
T1 sequence (whole entry): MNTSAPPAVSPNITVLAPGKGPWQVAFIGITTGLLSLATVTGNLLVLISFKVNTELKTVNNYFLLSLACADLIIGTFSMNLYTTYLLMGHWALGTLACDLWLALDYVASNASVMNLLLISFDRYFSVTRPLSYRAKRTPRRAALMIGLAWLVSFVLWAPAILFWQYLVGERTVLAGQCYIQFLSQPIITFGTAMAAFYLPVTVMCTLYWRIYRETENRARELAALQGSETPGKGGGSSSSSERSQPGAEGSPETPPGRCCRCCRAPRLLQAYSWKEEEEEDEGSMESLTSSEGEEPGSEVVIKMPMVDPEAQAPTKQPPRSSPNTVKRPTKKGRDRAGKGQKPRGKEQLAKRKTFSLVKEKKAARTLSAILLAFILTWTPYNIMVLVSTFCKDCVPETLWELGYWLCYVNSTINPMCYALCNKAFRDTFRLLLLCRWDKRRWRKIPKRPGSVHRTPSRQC
The test can be described thus: Displacement of radioligand from muscarinic M1 receptor assessed as 50% receptor inhibition at 10^-7 M. An outline of the steps:
as §2

The nature of test [4]: Displacement of radioligand from sodium channel site 2 assessed as 50% receptor inhibition at 10^-5 M. In short, it runs like this:
as §2

Test [5] concerns the target Cannabinoid receptor 2 (Homo sapiens) (UniProt P34972). Nature of the test: Displacement of radioligand from cannabinoid CB2 receptor assessed as 50% receptor inhibition at 10^-7 M. In short, it runs like this: as §2
Test [6] can be described thus: Displacement of radioligand from dopamine D4.2 receptor assessed as 50% receptor inhibition at 10^-7 M. In short, it runs like this:
as §2

Test [7] concerns the target Sodium-dependent dopamine transporter (Homo sapiens, UniProt Q01959). The test can be described thus: Displacement of [125I]RTI-55 from human DAT expressed in HEK293 cells. The format is cell-based. An outline of the steps:
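Nonspecific binding was defined with 5 μM mazindol. Ki was determined under standard conditions and reported as mean ± SEM of replicate assays. A value >10000 nM means less than 30% radioligand displacement at that concentration.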

The target in another test is D(3) dopamine receptor (Homo sapiens, UniProt P35462). Nature of the test: Displacement of [3H]YM-09151-2 from human D3 receptor expressed in CHO cells. The format is cell-based. In short, it runs like this:
as §1

The target in test [8] is T2, Substance-K receptor (Homo sapiens) (UniProt P21452).
T2 sequence (whole entry): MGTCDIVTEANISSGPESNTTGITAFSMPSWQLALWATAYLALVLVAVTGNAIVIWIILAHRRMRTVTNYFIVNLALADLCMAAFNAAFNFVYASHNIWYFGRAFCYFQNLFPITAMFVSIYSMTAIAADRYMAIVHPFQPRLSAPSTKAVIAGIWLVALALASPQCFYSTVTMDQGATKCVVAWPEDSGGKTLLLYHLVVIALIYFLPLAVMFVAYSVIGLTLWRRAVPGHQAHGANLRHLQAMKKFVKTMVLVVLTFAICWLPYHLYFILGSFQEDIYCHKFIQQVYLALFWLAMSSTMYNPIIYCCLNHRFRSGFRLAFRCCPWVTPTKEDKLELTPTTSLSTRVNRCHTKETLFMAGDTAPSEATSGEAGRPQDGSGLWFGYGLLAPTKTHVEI
The test can be described thus: Displacement of radioligand from neurokinin NK2 receptor assessed as 50% receptor inhibition at 10^-5 M. In short, it runs like this:
as §2

Test [9] in a line: Displacement of radioligand from adrenergic alpha1 receptor assessed as 50% receptor inhibition at 10^-5 M. In short, it runs like this:
as §2

Test [10] in a line: Displacement of radioligand from adrenergic alpha2 receptor assessed as 50% receptor inhibition at 10^-7 M. An outline of the steps: as §2
The nature of test [11]: Displacement of radioligand from BZT-sensitive L-type calcium channel assessed as 50% receptor inhibition at 10^-5 M. An outline of the steps:
as §2

Test [12] deals with T3, Glycine receptor subunit alpha-1 (Homo sapiens) (UniProt P23415).
T3 sequence (whole entry): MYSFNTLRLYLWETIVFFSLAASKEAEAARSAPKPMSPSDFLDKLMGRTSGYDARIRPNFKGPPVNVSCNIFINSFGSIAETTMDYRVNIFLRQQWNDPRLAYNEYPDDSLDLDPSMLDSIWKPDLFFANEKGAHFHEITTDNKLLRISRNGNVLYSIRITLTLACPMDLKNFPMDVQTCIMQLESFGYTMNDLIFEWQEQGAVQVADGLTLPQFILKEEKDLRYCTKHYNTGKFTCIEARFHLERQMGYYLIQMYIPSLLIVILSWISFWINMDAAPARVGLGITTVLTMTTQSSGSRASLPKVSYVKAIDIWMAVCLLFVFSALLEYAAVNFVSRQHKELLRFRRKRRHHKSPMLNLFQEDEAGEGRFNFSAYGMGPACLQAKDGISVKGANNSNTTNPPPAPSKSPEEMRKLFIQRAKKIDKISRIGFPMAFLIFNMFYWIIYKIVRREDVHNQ
Nature of the test: Displacement of radioligand from strychnine sensitive glycine receptor assessed as 50% receptor inhibition at 10^-7 M. In short, it runs like this: as §2

Test [13] has as its target T2, Substance-K receptor (Homo sapiens). The test can be described thus: Displacement of radioligand from neurokinin NK2 receptor assessed as 50% receptor inhibition at 10^-7 M. An outline of the steps:
as §2

Test [14] addresses T4, Muscarinic acetylcholine receptor M2 (Homo sapiens) (UniProt P08172).
T4 sequence (whole entry): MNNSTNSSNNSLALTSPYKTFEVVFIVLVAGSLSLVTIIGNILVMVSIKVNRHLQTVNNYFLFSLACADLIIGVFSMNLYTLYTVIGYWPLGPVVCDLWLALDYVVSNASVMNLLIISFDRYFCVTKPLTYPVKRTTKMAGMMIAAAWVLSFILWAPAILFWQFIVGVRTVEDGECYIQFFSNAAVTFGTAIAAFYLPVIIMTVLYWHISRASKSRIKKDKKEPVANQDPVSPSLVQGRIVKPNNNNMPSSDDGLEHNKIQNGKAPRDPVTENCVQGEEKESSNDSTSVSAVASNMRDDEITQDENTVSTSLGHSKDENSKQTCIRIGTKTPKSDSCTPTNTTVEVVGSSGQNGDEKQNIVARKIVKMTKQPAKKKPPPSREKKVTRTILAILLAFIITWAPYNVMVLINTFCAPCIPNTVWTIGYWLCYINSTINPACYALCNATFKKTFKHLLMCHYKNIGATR
Nature of the test: Displacement of radioligand from muscarinic M2 receptor assessed as 50% receptor inhibition at 10^-7 M. In short, it runs like this:
as §2

Test [15] has as its target Sodium-dependent serotonin transporter (Homo sapiens, UniProt P31645). Nature of the test: Displacement of [125I]RTI-55 from human SERT expressed in HEK293 cells. The format is cell-based.

D(3) dopamine receptor, sequence (P35462 whole entry): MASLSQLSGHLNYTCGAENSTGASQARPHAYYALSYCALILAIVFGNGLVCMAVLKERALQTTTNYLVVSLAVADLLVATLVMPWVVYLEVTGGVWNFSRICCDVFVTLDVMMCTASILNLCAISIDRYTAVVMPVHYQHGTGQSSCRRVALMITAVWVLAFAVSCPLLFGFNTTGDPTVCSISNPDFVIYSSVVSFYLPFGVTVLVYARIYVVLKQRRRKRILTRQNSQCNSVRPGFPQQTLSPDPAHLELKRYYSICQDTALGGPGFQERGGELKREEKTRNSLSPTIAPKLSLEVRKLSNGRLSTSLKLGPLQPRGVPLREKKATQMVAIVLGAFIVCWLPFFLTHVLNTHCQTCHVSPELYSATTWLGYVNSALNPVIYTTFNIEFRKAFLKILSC
Cannabinoid receptor 2 (Homo sapiens), sequence (P34972 whole entry): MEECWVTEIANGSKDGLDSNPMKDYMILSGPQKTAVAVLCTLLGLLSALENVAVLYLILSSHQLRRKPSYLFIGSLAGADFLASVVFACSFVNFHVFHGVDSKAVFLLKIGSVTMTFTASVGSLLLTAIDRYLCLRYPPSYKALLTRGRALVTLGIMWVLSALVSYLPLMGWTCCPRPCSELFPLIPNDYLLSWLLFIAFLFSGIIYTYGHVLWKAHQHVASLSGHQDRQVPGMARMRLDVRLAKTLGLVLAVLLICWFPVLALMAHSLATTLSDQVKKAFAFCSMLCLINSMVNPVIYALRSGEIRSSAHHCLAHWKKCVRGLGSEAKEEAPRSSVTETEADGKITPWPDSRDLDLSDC
Mu-type opioid receptor (Homo sapiens), sequence (P35372 whole entry): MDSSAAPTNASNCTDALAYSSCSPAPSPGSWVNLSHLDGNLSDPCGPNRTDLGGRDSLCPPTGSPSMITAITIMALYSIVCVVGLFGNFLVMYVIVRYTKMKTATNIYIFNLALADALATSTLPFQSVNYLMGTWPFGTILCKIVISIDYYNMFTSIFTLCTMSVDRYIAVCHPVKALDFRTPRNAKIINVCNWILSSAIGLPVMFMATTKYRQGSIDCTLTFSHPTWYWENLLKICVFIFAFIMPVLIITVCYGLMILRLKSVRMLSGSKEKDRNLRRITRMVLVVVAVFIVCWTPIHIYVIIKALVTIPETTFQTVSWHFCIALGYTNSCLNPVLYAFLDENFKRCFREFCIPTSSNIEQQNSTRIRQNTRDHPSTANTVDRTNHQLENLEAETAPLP
Sodium-dependent dopamine transporter, sequence (Q01959 whole entry): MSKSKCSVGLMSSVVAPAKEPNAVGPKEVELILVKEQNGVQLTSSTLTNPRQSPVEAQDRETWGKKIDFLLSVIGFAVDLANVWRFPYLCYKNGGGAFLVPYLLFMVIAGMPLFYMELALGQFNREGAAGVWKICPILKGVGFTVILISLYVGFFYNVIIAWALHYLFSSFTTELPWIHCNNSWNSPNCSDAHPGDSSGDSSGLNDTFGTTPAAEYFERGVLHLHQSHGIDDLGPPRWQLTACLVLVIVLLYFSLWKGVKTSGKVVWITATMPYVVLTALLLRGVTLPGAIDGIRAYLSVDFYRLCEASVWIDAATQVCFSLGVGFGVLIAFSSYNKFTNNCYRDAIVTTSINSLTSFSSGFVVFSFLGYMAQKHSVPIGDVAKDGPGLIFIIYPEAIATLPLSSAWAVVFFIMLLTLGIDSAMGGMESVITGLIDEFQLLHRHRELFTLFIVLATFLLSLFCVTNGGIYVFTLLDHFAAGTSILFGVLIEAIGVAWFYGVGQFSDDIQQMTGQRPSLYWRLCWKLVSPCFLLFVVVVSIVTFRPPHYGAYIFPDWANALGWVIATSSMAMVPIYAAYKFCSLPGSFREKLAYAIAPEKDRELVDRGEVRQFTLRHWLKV
Sodium-dependent serotonin transporter, sequence (P31645 whole entry): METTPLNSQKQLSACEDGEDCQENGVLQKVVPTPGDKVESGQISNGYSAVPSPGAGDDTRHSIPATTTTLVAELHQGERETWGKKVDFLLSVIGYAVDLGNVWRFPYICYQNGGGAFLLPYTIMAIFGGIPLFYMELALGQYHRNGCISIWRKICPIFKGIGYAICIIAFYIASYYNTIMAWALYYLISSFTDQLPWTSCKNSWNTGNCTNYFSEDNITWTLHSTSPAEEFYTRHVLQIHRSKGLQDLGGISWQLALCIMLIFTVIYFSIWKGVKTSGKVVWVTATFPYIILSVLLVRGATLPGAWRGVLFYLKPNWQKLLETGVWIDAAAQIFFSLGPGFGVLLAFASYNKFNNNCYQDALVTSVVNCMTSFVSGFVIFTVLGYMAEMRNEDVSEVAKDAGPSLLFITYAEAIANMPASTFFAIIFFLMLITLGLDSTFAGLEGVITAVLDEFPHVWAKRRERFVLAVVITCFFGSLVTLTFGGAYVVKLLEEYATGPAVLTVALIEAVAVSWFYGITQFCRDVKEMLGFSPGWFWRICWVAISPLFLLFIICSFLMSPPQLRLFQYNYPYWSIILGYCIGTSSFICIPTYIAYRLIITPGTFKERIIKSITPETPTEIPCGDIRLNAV
D(2) dopamine receptor, sequence (P14416 whole entry): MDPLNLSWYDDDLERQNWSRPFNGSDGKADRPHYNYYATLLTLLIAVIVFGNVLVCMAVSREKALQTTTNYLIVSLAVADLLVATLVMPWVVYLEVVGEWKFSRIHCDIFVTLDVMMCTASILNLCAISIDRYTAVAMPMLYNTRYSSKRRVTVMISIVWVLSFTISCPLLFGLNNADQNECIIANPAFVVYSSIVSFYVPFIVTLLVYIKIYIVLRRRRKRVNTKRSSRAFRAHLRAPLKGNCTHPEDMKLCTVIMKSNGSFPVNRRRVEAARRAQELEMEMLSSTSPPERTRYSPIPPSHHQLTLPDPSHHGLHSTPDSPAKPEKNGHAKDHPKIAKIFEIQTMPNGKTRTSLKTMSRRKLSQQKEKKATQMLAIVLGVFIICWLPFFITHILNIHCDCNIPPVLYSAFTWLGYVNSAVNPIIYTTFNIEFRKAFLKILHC

`COc1cc2c(cc1OC)CN(CCCCn1cc(-c3ccc(F)cc3)c3ccccc31)CC2`: the Ki stood at 870 nM on D(2) dopamine receptor, 5000 nM in test [7], 544 nM on D(3) dopamine receptor and 295 nM in [15]. The inhibition entry in test [1], in test [4], in [8], in [9], in test [11] and in test [12] was “Active” in each case. The inhibition entry in test [2], in test [3], in [5], in [6], in test [10] and in [13] was “inactive” each time. For the same compound, the inhibition entry in [14] is “inactive”.
